Key:
HeLa = test: Cytotoxicity against human HeLa cells after 48 hrs by SRB assay; type: functional; conditions: for CC50: read-out: LC50 (the source's name)
Summary of the method: (§1)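 Cells grown in RPMI 1640 with 10% FBS and penicillin/streptomycin at 37 °C and 5% CO₂, trypsinized, then seeded at 5 × 10³/well. After 18 h drug-free attachment, samples in DMSO/EtOH/PBS (0.5:0.5:99) were added for 48 h continuous exposure. Cells were fixed with cold TCA (1 h, 4 °C) and stained with SRB (10 min). Tris-solubilized stain read at 490 nm. Triplicate wells, mean ± SD; GI₅₀ derived.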

[1] = Cytotoxicity against human HeLa-APL cells after 48 hrs by SRB assay; type: functional; summary of the method: as §1
DU-145 = test: Cytotoxicity against human DU145 cells after 48 hrs by SRB assay; type: functional, cell-based; conditions: Homo sapiens, DU-145, 48 h; for CC50: read-out: LC50 (the source's name); summary of the method: as §1
SK-BR-3 = test: Cytotoxicity against human SKBR3 cells after 48 hrs by SRB assay; type: functional; conditions: SK-BR-3, 48 h; for GI50: read-out: GI50; for CC50: read-out: LC50 (the source's name); summary of the method: as §1
A549 = test: Cytotoxicity against human A549 cells after 48 hrs by SRB assay; type: functional, cell-based; conditions: Homo sapiens, A549, 48 h; for GI50: read-out: GI50; summary of the method: as §1
SK-MEL-28 = test: Cytotoxicity against human SK-MEL-28 cells after 48 hrs by SRB assay; type: functional, cell-based; conditions: Homo sapiens, SK-MEL-28, 48 h; for CC50: read-out: LC50 (the source's name); for GI50: read-out: GI50; summary of the method: as §1
LoVo [2] = test: Cytotoxicity against human LoVo cells after 48 hrs by SRB assay; type: functional; conditions: for CC50: read-out: LC50 (the source's name)
HT-29 = test: Cytotoxicity against human HT29 cells after 48 hrs by SRB assay; type: functional, cell-based; conditions: Homo sapiens, HT-29, 48 h; for CC50: read-out: LC50 (the source's name); summary of the method: as §1
[3] = Cytotoxicity against human IGROV cells after 48 hrs by SRB assay; type: functional; conditions: for CC50: read-out: LC50 (the source's name); summary of the method: as §1
PANC-1 = test: Cytotoxicity against human PANC1 cells after 48 hrs by SRB assay; type: functional; conditions: PANC-1, 48 h; for CC50: read-out: LC50 (the source's name); summary of the method: as §1
[4] = Cytotoxicity against human IGROV-ET cells after 48 hrs by SRB assay; type: functional; conditions: for CC50: read-out: LC50 (the source's name); summary of the method: as §1
K562 = test: Cytotoxicity against human K562 cells after 48 hrs by SRB assay; type: functional; conditions: K562, 48 h, read-out: LC50 (the source's name); summary of the method: as §1
LoVo [5] = test: Cytotoxicity against human doxorubicin resistant LoVo cells after 48 hrs by SRB assay; type: functional; conditions: for CC50: read-out: LC50 (the source's name); summary of the method: as §1

Row | Compound | GI50 (HeLa) [nM] | TGI (HeLa) [nM] | CC50 (HeLa) [nM] | LC50 (concentration giving 50% net cell kill) [1] [nM] | TGI (DU-145) [nM] | GI50 (DU-145; read-out: GI50) [nM] | CC50 (DU-145) [nM] | LC50 (A549) [nM] | CC50 (SK-MEL-28) [nM] | GI50 (LoVo [2]) [nM] | TGI (LoVo [2]) [nM] | CC50 (LoVo [2]) [nM] | GI50 (HT-29) [nM] | TGI (HT-29) [nM] | CC50 (HT-29) [nM] | CC50 [3] [nM] | GI50 (PANC-1) [nM] | TGI (PANC-1) [nM] | CC50 (PANC-1) [nM] | CC50 [4] [nM] | also measured
1 | CC[C@@H](C)[C@@H](NC(=O)[C@H](CCCN)NC(=O)[C@H]1CCCN1C(=O)[C@H](NC(=O)[C@@H](NC(=O)[C@@H](NC(=O)[C@H](NC(=O)CCCC(C)C)C(C)C)[C@@H](C)O)C(C)C)C(C)C)C(=O)N[C@H]1C(=O)N[C@H]([C@H](C)CC)C(=O)N[C@H](C(C)C)C(=O)N[C@@H](Cc2ccccc2)C(=O)N/C(=C\c2ccccc2)C(=O)N[C@@H](C(C)C)C(=O)O[C@H]1C | 1500 | 1180 | 936 | 704 | 1120 | 1390 | 893 | 1110 | 1390 | 836 | 1420 | 1890 | 5130 | 10100 | 5220 | 559 | 4540 | 4450 | 2140 | 629 | TGI (SK-BR-3): 1150 nM; GI50 (SK-BR-3): 601 nM; CC50 (SK-BR-3): 806 nM
2 | CC[C@@H](C)[C@@H](NC(=O)[C@H](CCCN)NC(=O)[C@H]1CCCN1C(=O)[C@H](NC(=O)[C@@H](NC(=O)[C@@H](NC(=O)[C@H](NC(=O)CCCC(C)C)C(C)C)[C@@H](C)O)C(C)C)C(C)C)C(=O)N[C@H]1C(=O)N[C@H]([C@H](C)CC)C(=O)N[C@H](C(C)C)C(=O)N[C@@H](Cc2ccccc2)C(=O)N[C@H]([C@H](C)O)C(=O)N[C@@H](C(C)C)C(=O)O[C@H]1C |  |  | 1490 | 1200 |  |  | 1500 | 1150 | 2540 | 3440 | 4230 | 4420 | 11800 | 10400 | 5370 | 941 | 4880 | 4580 | 2210 | 1030 | TGI (SK-BR-3): 6690 nM; GI50 (SK-BR-3): 6150 nM; CC50 (SK-BR-3): 1880 nM
3 | C/C=C1\NC(=O)[C@H](Cc2ccccc2)NC(=O)[C@@H](C(C)C)NC(=O)[C@@H]([C@H](C)CC)NC(=O)[C@H](NC(=O)[C@H](NC(=O)[C@H](CCCN)NC(=O)[C@H]2CCCN2C(=O)[C@H](NC(=O)[C@@H](NC(=O)[C@@H](NC(=O)[C@H](NC(=O)CC(C)C)C(C)C)[C@@H](C)O)C(C)C)C(C)C)[C@H](C)CC)[C@H](C)OC(=O)[C@H](C(C)C)NC1=O | 2090 | 2090 | 1630 | 1690 | 1860 | 2070 | 1660 | 1710 | 1330 | 1630 | 1990 | 2420 | 2980 | 3060 | 3140 | 848 |  |  | 2880 | 708 | GI50 [1]: 2330 nM; TGI [1]: 2000 nM; CC50 (K562): 3810 nM; TGI (A549): 1700 nM; GI50 (A549): 1680 nM; TGI (SK-MEL-28): 1620 nM; GI50 (SK-MEL-28): 1980 nM; GI50 (LoVo [5]): 882 nM; TGI (LoVo [5]): 1390 nM; CC50 (LoVo [5]): 1880 nM
4 | C/C=C1\NC(=O)[C@H](Cc2ccccc2)NC(=O)[C@@H](C(C)C)NC(=O)[C@@H]([C@H](C)CC)NC(=O)[C@H](NC(=O)[C@H](NC(=O)[C@H](CCCNC(=O)c2cc(F)c(F)c(F)c2F)NC(=O)[C@H]2CCCN2C(=O)[C@H](NC(=O)[C@@H](NC(=O)[C@@H](NC(=O)[C@H](NC(=O)CCCC(C)C)C(C)C)[C@@H](C)O)C(C)C)C(C)C)[C@H](C)CC)[C@H](C)OC(=O)[C@H](C(C)C)NC1=O | 288 | 685 | 861 | 869 |  | 726 | 831 | 1040 | 1060 | 84.2 | 93.8 | 104 | 116 | 95.1 | 202 | 274 | 1580 | 1580 | 1580 | 441 | GI50 [1]: 493 nM; TGI [1]: 595 nM; GI50 (DU-145): 831 nM; CC50 (K562): 172 nM; TGI (A549): 1040 nM; GI50 (A549): 1040 nM; TGI (SK-MEL-28): 1060 nM; GI50 (SK-MEL-28): 984 nM; CC50 (LoVo [5]): 87.8 nM; GI50 [3]: 217 nM; GI50 ([3]; read-out: GI50): 182 nM; GI50 [4]: 357 nM; GI50 ([4]; read-out: GI50): 332 nM
5 | C/C=C1\NC(=O)[C@H](Cc2ccccc2)NC(=O)[C@@H](C(C)C)NC(=O)[C@@H]([C@H](C)CC)NC(=O)[C@H](NC(=O)[C@H](NC(=O)[C@H](CCCN)NC(=O)[C@H]2CCCN2C(=O)[C@H](NC(=O)[C@@H](NC(=O)[C@@H](NC(=O)[C@H](NC(=O)CC[C@@H](C)[C@H]2CC[C@H]3[C@@H]4CC[C@@H]5C[C@H](O)CC[C@]5(C)[C@H]4CC[C@]23C)C(C)C)[C@@H](C)O)C(C)C)C(C)C)[C@H](C)CC)[C@H](C)OC(=O)[C@H](C(C)C)NC1=O | 740 | 5420 | 3130 | 3580 | 6000 | 5100 | 3310 | 3580 | 3870 | 14900 | 16900 | 9830 |  |  | 10300 | 2710 | 4350 | 9720 | 5520 | 2280 | CC50 (K562): 8320 nM; CC50 (LoVo [5]): 9860 nM; TGI [4]: 5580 nM; GI50 ([4]; read-out: GI50): 4400 nM

— ChEMBL document CHEMBL1156597, “Structure-activity relationship of kahalalide F synthetic analogues” (J Med Chem, 2008)
